TNF necrop inh: inhibitors of TNF-alpha induced necroptosis in Jurkat FADD-/- cells; 220,000 tested, 0.068% active; Jurkat FADD-/- TNF necroptosis rescue, ATP luminescence, 24 h; 0 = TNF only, 100 = no-TNF cells; activation (protection from cell death), % at 10 µM;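 active means activation, meaning protection from cell death, of at least 50% relative to plate controls; inactive means activation below 50%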;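 further: necroptosis triggered by 40 ng/mL TNF-alpha added together with compound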
Tb hexokinase: blocks Trypanosoma brucei hexokinase 1 activity. recombinant TbHK1, G6PDH-coupled NADH A340. inhibition, % at 10 µM. 220,000 tested, 0.11% active. AID 1430;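 active means inhibition of 50% or more in the single-dose primary screen; inactive means inhibition below 50%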
Dynein transport: blocks dynein driven cargo transport along microtubules | 3617.4 mouse cells, GR-EGFP nuclear translocation imaging; test concentration mostly 20 µM; stimulated with dexamethasone, 1 µM; stronger effect = lower value | z-score, hits read low | 220,000 tested, 0.47% active | AID 1381;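 active means plate z-score of nuclear minus cytoplasmic receptor signal below a set negative limit, without overly bright fluorescence or cell loss, cut at about -3.5 in these data, passing the limit was not always enough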;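 further: z-score of nuclear minus cytoplasmic ring GR-EGFP intensity difference per well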
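medium = tetracycline-free induction medium containing charcoal-stripped FBS | probe or stimulus = dexamethasone, 1.0 µM final | timing = 48 h induction, then 1 h compound, then 30 min agonist, 37 °C | detection = automated 10x imaging of fixed Hoechst-stained cells | read-out basis = nuclear versus cytoplasmic GR-EGFP signal, averaged per well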
S1P4 ag: human S1P4 receptor agonism | O95977 | S1P4-expressing cell line, agonist reporter assay | activation, % at 4.98 µM | 220,000 tested, 0.35% active | AID 1509; in the data active means activation above about 11%
Target sequence (O95977 whole entry, looked up): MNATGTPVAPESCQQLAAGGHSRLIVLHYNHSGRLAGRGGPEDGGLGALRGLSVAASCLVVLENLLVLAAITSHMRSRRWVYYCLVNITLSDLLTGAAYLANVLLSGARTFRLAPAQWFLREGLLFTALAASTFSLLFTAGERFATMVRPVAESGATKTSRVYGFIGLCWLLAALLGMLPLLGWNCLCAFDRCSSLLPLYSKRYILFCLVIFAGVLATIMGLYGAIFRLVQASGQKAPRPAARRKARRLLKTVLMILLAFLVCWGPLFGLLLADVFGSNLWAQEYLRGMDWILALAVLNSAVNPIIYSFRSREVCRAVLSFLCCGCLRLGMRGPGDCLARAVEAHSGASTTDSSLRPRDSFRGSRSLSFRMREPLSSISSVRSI
L929 necroptosis: L929 zVAD cell death inhibition. L929 zVAD necroptosis rescue, ATP luminescence, 24 h; with zVAD 60 µM. viability rescue, % at 10 µM. 220,000 tested, 0.38% active;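 active means activation, scaled between plate controls, above about 75%, limit read from the data; inactive means activation under that limit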
S1P4 antag: blocks the human S1P4 receptor; O95977; S1P4-expressing cells, antagonist mode, reporter read-out; inhibition, % at 4.98 µM; 220,000 tested, 0.26% active; AID 1510; in the data active means inhibition above about 29%
Dynein confirm: dynein cargo transport inhibition, confirmation; shares compounds with Dynein transport; 3617.4 GR-EGFP nuclear translocation imaging, dexamethasone-induced; calls only at 20 µM; 1,000 tested, 69% active; AID 463116;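 active means inhibition of receptor movement into the nucleus at or above a set limit in both runs, with normal cell brightness and cell count; inconclusive means limit reached in only one run, brightness and count normal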;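 further: dexamethasone at 1 µM final in well for 30 min; nuclear minus cytoplasmic GR-EGFP mean intensity difference in channel 2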
G6PDH ctr: Leuconostoc glucose-6-phosphate dehydrogenase inhibition, counter-screen; shares compounds with Tb hexokinase; purified G6PDH, NADH absorbance, 1 h; inhibition, % at 10 µM; 210 tested, 7% active;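 active means at least 50% inhibition in the glucose-6-phosphate dehydrogenase coupled counterscreen; inconclusive means no clear call, values can overlap the other calls; inactive means inhibition below 50%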
TbHK1 rescreen: T. brucei hexokinase 1 inhibition, rescreen; 210 tested, 10% active; inhibition, % at 10 µM; shares compounds with Tb hexokinase; recombinant TbHK1, G6PDH-coupled NADH A340 absorbance;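 active means inhibition of at least 50% in both of the two screening runs; inconclusive means at least 50% in one run, below 50% in the other; inactive means inhibition below 50% in both runs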
S1P4 agonist cf: confirmation of human S1P4 receptor agonists; shares compounds with S1P4 ag; S1P4 agonist cell-based reporter assay; activation, % at 4.98 µM; 740 tested, 7% active; in the data active means activation above about 12%
S1P1 ag: activates human S1P1, counter-screen for S1P4 agonists; S1P1 agonist cell-based assay, activation; activation, % at 4.98 µM; 740 tested, 4% active; AID 1563; shares compounds with S1P4 ag; in the data active means activation above about 21%
S1P4 antag conf: confirmation of human S1P4 receptor antagonists; 520 tested, 71% active; inhibition, % at 4.98 µM; AID 1524; shares compounds with S1P4 antag; S1P4-expressing cell line, antagonist mode, reporter read-out; in the data active means inhibition above about 30%
S1P1 antag: human S1P1 antagonism as S1P4 antagonist counter-screen; shares compounds with S1P4 antag; cell-based S1P1 antagonist counterscreen, inhibition; inhibition, % at 4.98 µM; 520 tested, 37% active; in the data active means inhibition above about 40%;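 further: receptor stimulated with S1P near its EC80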
Large screens that a line does not name were inactive (follow-up assays come after a bar, where shown). This is a sample that favours compounds with a hit; in the whole collection about 1.5% have one here.

O=C(COc1ccc(Cl)cc1)N(c1ccc(Cl)cc1)C1CN2CCC1CC2 (centres undefined)	none
CCC(=NCC1CCCO1)c1c(O)n(-c2ccccc2C)c(=O)[nH]c1=O (centres undefined)	S1P4 ag 93 | S1P4 agonist cf inactive | S1P1 ag inactive
COc1ccc(Oc2cc(NC(=O)c3nn(C)cc3[N+](=O)[O-])cc([N+](=O)[O-])c2)cc1	Dynein transport -4, S1P4 antag 86 | Dynein confirm active | S1P4 antag conf 108 | S1P1 antag inactive
CCNC(=O)[C@H]1O[C@@H](n2cnc3c(N)ncnc32)[C@H](O)[C@@H]1O	none (no result: TNF necrop inh, Tb hexokinase, Dynein transport, L929 necroptosis)
COC(=O)C1CN(C#N)N(c2ccc(Cl)cc2)C12c1ccccc1-c1ccccc12 (centres undefined)	S1P4 antag 66 | S1P4 antag conf 121 | S1P1 antag 94
Cc1ccc(O)c(C(=O)c2cc(C(=O)NCCC(C)C)c(=O)n(CCC(C)C)c2)c1	S1P4 ag 15 | S1P4 agonist cf inactive | S1P1 ag inactive
COCCCn1c(-c2ccc(OC)cc2)cc(C(=O)NC2CCCCCCC2)c1C	none
COc1cc2c(cc1/C=C/[N+](=O)[O-])OCO2	S1P4 antag 41 | S1P4 antag conf 87 | S1P1 antag inactive
Cc1cc([N+](=O)[O-])c(Cl)cc1NC(=O)C(C)C	none
OC(c1cccc(Cl)c1)(c1cccc(Cl)c1)C1CN2CCC1CC2 (centres undefined)	none
COc1ccc(OC)c(N2C(=O)NC(=O)/C(=C/c3ccc([N+](=O)[O-])s3)C2=O)c1	Dynein transport -5.3 | Dynein confirm active
CC(C(=O)O)N(C(=O)c1ccccc1)c1ccc(F)c(Cl)c1 (centres undefined)	none
CCNC(=O)NC(=O)C(C)OC(=O)c1c(C)nn(Cc2ccccc2)c1Cl (centres undefined)	S1P4 ag 31 | S1P4 agonist cf 53 | S1P1 ag inactive
CCNC(=O)NC(=O)C(C)OC(=O)c1c(C)nn(Cc2ccccc2Cl)c1Cl (centres undefined)	S1P4 ag 31 | S1P4 agonist cf 43 | S1P1 ag inactive
O=c1c2ccccc2[se]n1-c1ccccc1	Tb hexokinase 91 | G6PDH ctr inactive | TbHK1 rescreen 90
O=C1/C(=C\c2ccc(Cl)c(Cl)c2)N2CCC1CC2	none
Cc1nn(Cc2ccccc2)c(Cl)c1C(=O)Nc1ccc(OC(F)(F)F)cc1	none
CC1(C)C[C@H]2C=C(C=O)[C@]3(C=O)C[C@]3(C)[C@H]2C1	S1P4 antag 70 | Dynein confirm active | S1P4 antag conf 115 | S1P1 antag 118
CNc1cc(Cl)c2nonc2c1[N+](=O)[O-]	Dynein transport -7, S1P4 antag 74 | Dynein confirm inconclusive | S1P4 antag conf 114 | S1P1 antag inactive
CCn1nc(-c2ccccc2)nc2c(=O)n(C)c(=O)nc1-2	Tb hexokinase 69 | G6PDH ctr inactive | TbHK1 rescreen inactive
Cc1c(C(=O)Nc2ccccc2)cc(-c2ccccc2)n1CCCN1CCOCC1	S1P4 antag 34 | S1P4 antag conf inactive | S1P1 antag inactive
COc1ccc(NC(=O)c2cn(CCC#N)nc2-c2cccc([N+](=O)[O-])c2)cc1	none
Cc1ccc(CN(Cc2ccccc2)C(=S)NCC(=O)N2CCC3(CC2)OCCO3)o1	none
CCCc1c(C)nc(-c2ccc(C)cc2)nc1OC(=O)N(C)C	none
C[C@H]1CCC[C@H](O)CCCCCc2cc(O)cc(O)c2C(=O)O1	none
C=C1[C@@H](C)[C@H]2[C@H](Cc3ccccc3)NC(=O)[C@]23OC(=O)/C=C/[C@H](O)CCC[C@@H](C)C/C=C/[C@H]3[C@@H]1O	S1P4 antag 44 (no result: TNF necrop inh, Tb hexokinase, Dynein transport, L929 necroptosis) | S1P4 antag conf 51 | S1P1 antag 43
CC1CCCCN1Cc1c[nH]c2ccccc12 (centres undefined)	none
CCOC(=O)c1c(-n2c(C)cc(/C=C3\C(=O)NC(=O)N(C)C3=O)c2C)sc2c1CCCC2	S1P4 ag 13 | S1P4 agonist cf 24 | S1P1 ag inactive
Cc1nn(Cc2ccccc2Cl)c(Cl)c1C(=O)OCC(=O)NCc1ccco1	none
CN1CCN(c2ccc([N+](=O)[O-])c3no[n+]([O-])c23)CC1	Dynein transport -4.7, S1P4 antag 49 | Dynein confirm inactive | S1P4 antag conf 76 | S1P1 antag inactive
C/C(=N\N1CCCCCC1)c1c(O)n(-c2ccccc2C)c(=O)[nH]c1=O	none
COc1ccc(-c2n(-c3ccccn3)c3ccccc3[n+]2-c2ccccn2)cc1	S1P4 antag 33 | S1P4 antag conf inactive | S1P1 antag inactive
O=C1C(=O)c2ccccc2-c2ccccc21	S1P4 antag 99 | S1P4 antag conf 116 | S1P1 antag 143
CC1CCC/C=C/C2CC(O)CC2C(O)/C=C/C(=O)O1 (centres undefined)	S1P4 antag 47 | S1P4 antag conf 83 | S1P1 antag inactive
C[C@H]1CCC/C=C/C2C[C@H](O)CC2[C@H](O)/C=C/C(=O)O1 (some centres undefined)	S1P4 antag 51 | S1P4 antag conf 97 | S1P1 antag inactive
NC(=O)c1cn(C2OC(CO)C(O)C2O)c2ncnc(N)c12 (centres undefined)	S1P4 antag 72 | S1P4 antag conf 79 | S1P1 antag 42
Cc1ccc(-n2cc(CNC(C)Cc3cnccn3)c(-c3cccc(C)c3)n2)cc1 (centres undefined)	none
O=c1c2ccccc2nc(-c2ccccc2)n1-c1ccccc1	none
Cc1ccccc1NC1(C#N)CCCCC1	none
CSc1ccc(CNC(C)C(O)c2ccccc2)cc1 (centres undefined)	none
COc1cc(C(=S)N2CCOCC2)cc(OC)c1OC(=O)Cc1ccccc1	none

Screens deposited in PubChem by several laboratories.
